Data taken from ChEMBL document CHEMBL2040794, “Synthesis and structure-activity analysis of new phosphonium salts with potent activity against African trypanosomes” (J Med Chem, 2012).

How the values were obtained:
[1] = system: Trypanosoma brucei rhodesiense; assay: Antitrypanosomal activity against Trypanosoma brucei rhodesiense STIB900 infected in rat L6 cells after 72 hrs by alamar blue assay; assay type: functional, organism-based
[2] = system: Trypanosoma brucei brucei; assay: Antitrypanosomal activity against diminazene-, pentamidine-, and melaminophenyl arsenical-resistant HAPT1-deficient Trypanosoma brucei brucei B48 after 3 days by alamar blue assay; assay type: functional, organism-based
Method in brief: (§1)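 Bloodstream-form T. b. brucei (wild-type s427; TbAT1-KO, made from s427 by TbAT1 deletion; B48, selected from TbAT1-KO in vitro on pentamidine, lacking functional HAPT1). Cells were exposed to compound for 48 h, then resazurin (Alamar blue) was added for a further 24 h. A single fluorescence reading gave EC50.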

[3] = system: Trypanosoma brucei brucei; assay: Resistance factor, ratio of EC50 for diminazene aceturate-resistant TbAT1 gene-deficient Trypanosoma brucei brucei AT1-KO to EC50 for wild type Trypanosoma brucei brucei Lister 427; assay type: functional
Method in brief: (§2)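 Resistance factor is the EC50 in the resistant line (TbAT1-KO or B48) divided by the EC50 in wild-type s427. […] Resistant and wild-type EC50s were compared by Student t-test.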

[4] = system: Trypanosoma brucei brucei; assay: Resistance factor, ratio of EC50 for diminazene-, pentamidine-, and melaminophenyl arsenical-resistant HAPT1-deficient Trypanosoma brucei brucei B48 to EC50 for wild type Trypanosoma brucei brucei Lister 427; assay type: functional; method in brief: as §2
[5] = Selectivity index, ratio of EC50 for rat L6 cells to EC50 for Trypanosoma brucei rhodesiense STIB900; assay type: toxicity, cell-based; details: for Ratio EC50: l6; for selectivity ratio: L6 cells, read-out: Ratio EC50
Method in brief: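 Ratio of EC₅₀ in L6 cells to EC₅₀ against T. b. rhodesiense STIB900, both from Alamar blue assays.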

[6] = Cytotoxicity against human HEK cells after 3 days by alamar blue assay; assay type: cell-based, HEK293
Method in brief: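 Human embryonic kidney cells tested by resazurin (Alamar blue) assay: 48 h with compound, then 24 h more after dye addition, single reading; EC₅₀ derived.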

[7] = system: Trypanosoma brucei brucei; assay: Antitrypanosomal activity against diminazene aceturate-resistant TbAT1 gene-deficient Trypanosoma brucei brucei AT1-KO after 3 days by alamar blue assay; assay type: functional, organism-based; method in brief: as §1
L6 = assay: Cytotoxicity against rat L6 cells after 72 hrs by alamar blue assay; assay type: cell-based
[8] = Selectivity index, ratio of EC50 for human HEK cells to EC50 for wild type Trypanosoma brucei brucei Lister 427; assay type: toxicity, cell-based, HEK293; details: for Ratio EC50: hek293; for selectivity ratio: HEK cells, read-out: Ratio EC50
Method in brief: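 Ratio of EC₅₀ in HEK cells to EC₅₀ in wild-type T. b. brucei s427, both from resazurin assays.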

[9] = system: Trypanosoma brucei brucei; assay: Antitrypanosomal activity against wild type Trypanosoma brucei brucei Lister 427 after 3 days by alamar blue assay; assay type: functional, organism-based; method in brief: as §1
[10] = Trypanosoma brucei, STIB900, 72 h
[11] = Trypanosoma brucei, AT1-KO, 72 h
[12] = Trypanosoma brucei, Lister 427, 72 h

Compound | EC50 [1] [nM] | EC50 [2] [nM] | Ratio EC50 [3] | Ratio EC50 [4] | Ratio EC50 [5] | EC50 ([6]; hek293) [nM] | EC50 [7] [nM] | EC50 (L6; l6) [nM] | Ratio EC50 [8] | EC50 [9] [nM] | EC50 [1, 10] [nM] | EC50 ([2]; Trypanosoma brucei, B48, 72 h) [nM] | selectivity ratio [5] | EC50 ([6]; Homo sapiens, HEK293, 72 h) [nM] | EC50 [7, 11] [nM] | EC50 (L6; Rattus norvegicus, L6, 72 h) [nM] | selectivity ratio [8] | EC50 [9, 12] [nM]
Cc1ccc([P+](Cc2ccc(C(=O)c3ccc(C[P+](c4ccc(C)cc4)(c4ccc(C)cc4)c4ccc(C)cc4)cc3)cc2)(c2ccc(C)cc2)c2ccc(C)cc2)cc1.[Cl-].[Cl-] | 84 | 73 | 0.7 | 0.8 | 14.5 | 24000 | 65 | 1220 | 254 | 94 | – | – | – | – | – | – | – | –
O=C(c1ccc(C[P+](Cc2ccccc2)(c2ccccc2)c2ccccc2)cc1)c1ccc(C[P+](Cc2ccccc2)(c2ccccc2)c2ccccc2)cc1.[Br-].[Br-] | – | – | 1.3 | 1.3 | – | – | – | – | – | – | 480 | 1030 | 67 | > 300000 | 1020 | 32000 | > 370 | 810
CCC[P+](Cc1ccc(Cc2ccc(C[P+](CCC)(c3ccccc3)c3ccccc3)cc2)cc1)(c1ccccc1)c1ccccc1.[Br-].[Br-] | – | – | 1.1 | 1.1 | – | – | – | – | – | – | 799 | 430 | 4.1 | > 300000 | 400 | 3270 | > 800 | 373
Cc1ccc([P+](Cc2ccc(C(=O)c3ccc(C[P+](c4ccc(C)cc4)(c4ccc(C)cc4)c4ccc(C)cc4)cc3)cc2)(c2ccc(C)cc2)c2ccc(C)cc2)cc1.[Br-].[Br-] | 220 | – | 1.6 | 0.8 | 49 | 141000 | 18 | 10800 | 1266 | – | – | 90 | – | – | – | – | – | 110
CCCC[P+](CCCC)(CCCC)Cc1ccc(C(=O)c2ccc(C[P+](CCCC)(CCCC)CCCC)cc2)cc1.[Br-].[Br-] | – | – | 2.7 | 3.4 | – | – | – | – | – | – | 355 | 1630 | 315 | > 300000 | 1320 | 112000 | > 620 | 480
Cc1cccc([P+](Cc2ccc(C(=O)c3ccccc3)cc2)(c2cccc(C)c2)c2cccc(C)c2)c1.[Br-] | – | – | 0.8 | 0.7 | – | – | – | – | – | – | 274 | 110 | 9.5 | 48200 | 150 | 2610 | 281 | 170
Cc1cccc([P+](Cc2ccc(Cc3ccc(C[P+](c4cccc(C)c4)(c4cccc(C)c4)c4cccc(C)c4)cc3)cc2)(c2cccc(C)c2)c2cccc(C)c2)c1.[Br-].[Br-] | – | – | 1 | 0.9 | – | – | – | – | – | – | 231 | 130 | 4 | 72600 | 140 | 939 | 524 | 140
CCC[P+](Cc1ccc(Oc2ccc(C[P+](CCC)(c3ccccc3)c3ccccc3)cc2)cc1)(c1ccccc1)c1ccccc1.[Br-].[Br-] | – | – | 1.1 | 1.2 | – | – | – | – | – | – | 567 | 300 | 5 | 233000 | 280 | 2900 | 914 | 250
CC[P+](Cc1ccc(C(=O)c2ccc(C[P+](CC)(c3ccccc3)c3ccccc3)cc2)cc1)(c1ccccc1)c1ccccc1.[Br-].[Br-] | – | – | 2.2 | 1.8 | – | – | – | – | – | – | 554 | 1760 | > 204 | > 300000 | 2100 | > 113000 | > 300 | 970
Cc1ccc([P+](Cc2ccc(C(=O)c3ccccc3)cc2)(c2ccccc2)c2ccccc2)cc1.[Br-] | – | – | 1 | 0.7 | – | – | – | – | – | – | 267 | 100 | 29 | 76800 | 150 | 7720 | 504 | 150
Cc1cccc([P+](Cc2ccc(Oc3ccccc3)cc2)(c2cccc(C)c2)c2cccc(C)c2)c1.[Br-] | – | – | 0.8 | 0.6 | – | – | – | – | – | – | 14 | 17 | 62 | 24500 | 21 | 870 | 876 | 28
O=C(c1ccc(C[P+](c2cccs2)(c2cccs2)c2cccs2)cc1)c1ccc(C[P+](c2cccs2)(c2cccs2)c2cccs2)cc1.[Br-].[Br-] | – | – | 1.6 | 1 | – | – | – | – | – | – | 290 | 330 | 58 | 260000 | 520 | 16600 | 785 | 330
COc1ccccc1[P+](Cc1ccc(C(=O)c2ccccc2)cc1)(c1ccccc1OC)c1ccccc1OC.[Br-] | – | – | 1.1 | 0.7 | – | – | – | – | – | – | 376 | 150 | 10 | 63200 | 220 | 3970 | 306 | 210
O=C(c1ccc(C[P+](c2cccc3ccccc23)(c2cccc3ccccc23)c2cccc3ccccc23)cc1)c1ccc(C[P+](c2cccc3ccccc23)(c2cccc3ccccc23)c2cccc3ccccc23)cc1.[Br-].[Br-] | – | – | 1.8 | 1 | – | – | – | – | – | – | 400 | 180 | 12 | 92000 | 339 | 4900 | 502 | 180
Cc1ccc([P+](Cc2ccc(Oc3ccccc3)cc2)(c2ccc(C)cc2)c2ccc(C)cc2)cc1.[Br-] | – | – | 0.8 | 0.7 | – | – | – | – | – | – | 2 | 10 | 131 | 17600 | 13 | 263 | 1140 | 15
COc1ccccc1[P+](Cc1ccc(C(=O)c2ccc(C[P+](c3ccccc3)(c3ccccc3OC)c3ccccc3OC)cc2)cc1)(c1ccccc1)c1ccccc1OC.[Br-].[Br-] | – | – | 1.3 | 0.8 | – | – | – | – | – | – | 230 | 190 | 28 | 107000 | 320 | 6400 | 438 | 240
[Br-].[Br-].c1ccc2c([P+](Cc3ccc(Cc4ccc(C[P+](c5cccc6ccccc56)(c5cccc6ccccc56)c5cccc6ccccc56)cc4)cc3)(c3cccc4ccccc34)c3cccc4ccccc34)cccc2c1 | – | – | 1.3 | 1 | – | – | – | – | – | – | 299 | 140 | 12 | 163000 | 170 | 3430 | 1210 | 140
